Source: PubChem BioAssay (The Scripps Research Institute Molecular Screening Center)
Shown are actives, neighbours in structure and some others; about 1% of the full set was active somewhere.
LYPLA1 counter: counter-screen for PME1 inhibitors: inhibitors of human LYPLA1; inhibition, % at 5.9 µM; 320,000 tested, 0.16% active; recombinant LYPLA1, FP-Rh probe fluorescence polarization; O75608; AID 2174;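 active = inhibition above the mean of all tested compounds plus 3 SD, set per campaign, cut at about 14% in these data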;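 also: inhibitors block serine hydrolase probe labeling of LYPLA1 so polarization falls; 0% = enzyme with DMSO and 100% = wells lacking LYPLA1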
Target sequence (O75608 whole entry, looked up): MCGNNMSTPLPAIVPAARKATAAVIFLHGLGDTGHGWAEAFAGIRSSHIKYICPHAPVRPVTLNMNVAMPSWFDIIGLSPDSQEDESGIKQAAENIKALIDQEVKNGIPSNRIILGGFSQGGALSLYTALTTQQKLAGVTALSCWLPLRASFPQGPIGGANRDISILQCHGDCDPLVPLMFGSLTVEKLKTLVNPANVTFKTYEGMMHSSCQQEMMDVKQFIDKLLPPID
procasp3 activ: activators of human procaspase-3. P42574. recombinant procaspase-3 D3A, Ac-DEVD-pNA absorbance 405 nm. activation, % at 8.5 µM. 330,000 tested, 0.11% active. AID 463141;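 active = activation above the mean of all tested compounds plus 3 SD, cut at about 21% in these data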;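 also: 0% = DMSO alone and 100% = DMSO wells spiked with extra 5 µM PC-3 D3A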
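material = Procaspase-3 D3A mutant | probe or stimulus = Ac-DEVD-pNA | compound = single dose, 8.5 µM nominal compound, 0.8% DMSO | timing = 1 h preincubation, 2 h reaction | measured by = 405 nm absorbance of p-nitroaniline, reads at 0 and 120 min | benchmarks = DMSO-only low control, 5 µM PC-3 D3A high control | repeats = singlicate, each compound tested once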
procasp7 counter: counter-screen: procaspase-7 (human) activation; recombinant procaspase-7, Ac-DEVD-pNA absorbance 405 nm; D23A/D198A/D206A triple mutant, cannot self-cleave; scale: DMSO 0, 5 µM enzyme 100; activation, % at 8.5 µM; 330,000 tested, 0.093% active;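 active = percent activation above the screen-wide mean plus 3 SD, cut at about 25% in these data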
Target sequence (P55210 whole entry D23A/D198A/D206A): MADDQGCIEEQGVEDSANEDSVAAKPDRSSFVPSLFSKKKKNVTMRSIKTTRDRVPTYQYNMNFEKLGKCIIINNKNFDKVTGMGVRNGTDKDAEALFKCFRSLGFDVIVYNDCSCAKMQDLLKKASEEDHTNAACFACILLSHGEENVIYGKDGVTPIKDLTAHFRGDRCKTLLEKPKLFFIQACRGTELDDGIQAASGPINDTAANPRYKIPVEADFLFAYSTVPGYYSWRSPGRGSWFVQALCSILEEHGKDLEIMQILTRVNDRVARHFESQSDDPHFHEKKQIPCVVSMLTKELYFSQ
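Assay system – Uncleavable procaspase-7 mutant enzyme · Quantity – 2 µM procaspase-7 mutant as dispensed · Times – 1 h preincubation, 2 h reaction · Dosing – single nominal 8.5 µM compound dose, 0.8% DMSO final · Buffer or medium – Zinc-free 50 mM HEPES buffer, pH 7.4, with NaCl and Triton X-100 · Detection – Epi-absorbance of released pNA at 405 nm, two timepoints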
LYPLA2 inh: LYPLA2 (human) inhibition in PME1 counter-screen; O95372; recombinant LYPLA2, FP-Rh probe fluorescence polarization; inhibition, % at 5.9 µM; 320,000 tested, 0.38% active; AID 2177;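 active = inhibition above the screen-wide mean plus 3 SD, limit set per campaign, cut at about 26% in these data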;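 also: 0% = LYPLA2 with DMSO and 100% = wells lacking LYPLA2 enzyme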
PREPL inh: inhibits the human prolyl oligopeptidase-like enzyme; Q4J6C6; recombinant PREPL, fluorescence polarization activity-based probe; inhibition, % at 5.96 µM; 320,000 tested, 0.68% active; AID 2751;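 also: 0% = enzyme with DMSO and 100% = wells lacking enzyme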
LYPLA1 conf: LYPLA1 (human) inhibition, confirmation counter-screen. inhibition, % at 5.9 µM. 480 tested, 69% active. shares compounds with LYPLA1 counter. AID 2233. recombinant LYPLA1, FP-Rh probe fluorescence polarization;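 active = mean inhibition across replicates above the hit cutoff set in the primary screen, cut at about 15% in these data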;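 also: loss of FP-Rh probe labeling of LYPLA1 seen as lower polarization; 0% = LYPLA1 with DMSO and 100% = wells lacking LYPLA1 enzyme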
LYPLA2 confirm: counter-screen for PME1 inhibitors: confirmation of human LYPLA2 inhibitors. shares compounds with LYPLA2 inh. recombinant LYPLA2, FP-Rh probe fluorescence polarization. inhibition, % at 5.9 µM. 1,100 tested, 72% active;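 active = mean inhibition across replicates above the hit cutoff set in the primary screen, cut at about 26% in these data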;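 also: blocked labeling of the enzyme by serine hydrolase FP-Rh probe lowers polarization; 0% = enzyme with DMSO and 100% = wells lacking LYPLA2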
PREPL inh cf: confirmation of human PREPL enzyme inhibitors; shares compounds with PREPL inh; recombinant PREPL, fluorescence polarization activity probe; inhibition, % at 5.96 µM; 2,000 tested, 67% active; AID 2803;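 also: 0% = protein with DMSO and 100% = wells lacking protein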
* marks the source's active call; other numbers are inactive results; x = no result given. Rule as the data show it, unless noted: active = inhibition above about 43%; inactive = the rest.

SMILES	LYPLA1 counter	procasp3 activ	procasp7 counter	LYPLA2 inh	PREPL inh	LYPLA1 conf	LYPLA2 confirm	PREPL inh cf
CC(C)N=c1cc2n(-c3ccc(Cl)cc3)c3ccccc3nc-2cc1Nc1ccc(Cl)cc1	31.0*	-7.0	-10.9	42.6*	45.5*	14.8*	7.2	48.2*
CCn1c(CSc2nnc(-c3ccncc3)n2CCOC)nc2cc(C(=O)O)ccc21	31.3*	3.8	9.9	39.3*	23.1	33.8*	33.7*	x
CCn1c(CSc2nnc3ccccn23)nc2cc(C(=O)O)ccc21	38.7*	-7.6	4.2	42.8*	22.8	52.5*	51.1*	x
CCn1c(CSc2n[nH]c(N)n2)nc2cc(C(=O)O)ccc21	39.3*	7.2	1.2	38.4*	16.7	34.6*	34.6*	x
CCOC(=O)C1CCCN(Cc2ccc(OCc3ccccc3)cc2)C1 (stereo not given)	0.8	0.7	0.6	-5.6	14.9	x	x	x
S=C(NCCCN1CCOCC1)N1CCN(c2nc(-c3ccccc3)cs2)CC1	0.0	-5.8	-14.1	10.2	36.9	x	x	x
CC1(C)Cc2c(sc3nc(-c4cc5ccccc5o4)n(N)c(=O)c23)CO1	-0.3	3.6	2.9	0.2	0.4	x	x	x
COCCNc1nc(SCc2ccccc2)nc2sc3c(c12)CCC3	4.8	-6.4	-9.6	8.8	23.1	x	x	x
c1cc(Nc2ncnc3sc4c(c23)CCC4)ccn1	-3.6	10.2	-3.2	5.5	3.1	x	x	x
CCNc1c2c3c(cccc3n(C)c1=O)C(=O)c1ccccc1-2	56.5*	-6.5	-10.9	51.0*	69.2*	49.9*	64.2*	54.3*
Cn1c(=O)c(NCCO)c2c3c(cccc31)C(=O)c1ccccc1-2	97.1*	0.2	-21.7	112.0*	89.9*	93.5*	99.0*	102.8*
c1cc(-c2nnn(CCOCCn3nnc(-c4ccncc4)n3)n2)ccn1	1.2	-2.6	5.4	-4.3	-5.2	x	x	x
O=C1c2ccccc2-c2onc3ccc(NCc4ccco4)c1c23	98.5*	-23.4	-23.6	118.2*	82.2*	100.2*	120.8*	105.8*
CSc1ncccc1C(=O)OCC(=O)NC1CCCC1	0.5	10.9	1.2	-5.3	2.1	x	x	x
COc1cccc2c1C(=O)c1c(O)c3c(c(O)c1C2=O)C[C@](O)(C(C)=O)C[C@H]3O[C@@H]1C[C@@H](N)[C@@H](O)[C@@H](C)O1	63.7*	0.2	-3.4	49.7*	25.9	64.2*	40.7*	x
O=[N+]([O-])c1ccc(Sc2ccccc2)nc1	-2.4	-1.2	-4.1	17.4	15.7	x	x	x
Cn1c(=O)c(NCCc2ccccc2)c2c3c(cccc31)C(=O)c1ccccc1-2	148.3*	-5.9	-12.5	174.4*	163.4*	130.4*	169.8*	166.4*
CCn1c(CSc2nnc(-c3cccnc3)n2-c2ccccc2C)nc2cc(C(=O)O)ccc21	76.9*	-0.9	10.1	80.1*	49.3*	72.1*	72.2*	x
O=C(Nc1ccccc1)c1cccc(C(=O)Nc2ccccc2)n1	-5.0	-3.1	-9.6	-1.9	2.7	x	x	x
COc1ccc(Cc2nnc(Nc3ccccc3)s2)cc1Br	42.2*	5.7	-5.7	42.4*	16.0	36.1*	29.6*	x
Cc1ccc2cc(CN(C(=O)c3cccnc3)C(C)C)c(=O)[nH]c2c1	0.5	1.5	-0.4	3.3	4.0	x	x	x
Cc1ccc(-c2ccccc2NC(=O)CS(=O)CC(=O)Nc2ccc(C)c(Cl)c2)o1 (stereo not given)	46.0*	-14.0	-30.6	58.9*	60.1*	3.1	8.8	4.7
CCOc1ccc(NC(=S)Nc2ccc3nsnc3c2)cc1	66.2*	-19.8	-27.8	89.8*	43.8*	5.1	34.0*	13.1
CCC(=NC(C)c1ccccc1)c1c(O)n(C)c(=O)n(C)c1=O (stereo not given)	4.2	6.6	9.7	5.9	13.8	x	x	x
COc1cc(N=Nc2cccc(S(N)(=O)=O)c2)c2ccccc2c1N	14.2*	-28.8	-14.1	18.1	61.3*	-3.3	x	59.0*
